From PubChem BioAssay
This is a sample that favours compounds with a hit; in the whole collection about 1.9% have one here.
GAA850 FXN act = FXN promoter activators, primary screen, cell-based, luciferase luminescence, HEK293 lucGAA850 | HEK293 lucGAA850 FXN promoter luciferase reporter, 24 h; percent of 10 µM SAHA response | 0.56% of 360,000 active | activation, % at 6 µM | AID 540364, 2011;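 active = activation above the average of all compounds screened plus 3 SD, cutoff fixed separately per campaign, cut at about 7.5% in these data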
proCasp7 act = procaspase-7 activators, primary screen, counter-screen for procaspase-3 activator project, biochemical, absorbance, HTS, human | Caspase-7 (Homo sapiens), P55210 | recombinant procaspase-7, Ac-DEVD-pNA absorbance 405 nm; D23A/D198A/D206A triple mutant, cannot self-cleave; scale: DMSO 0, 5 µM enzyme 100 | activation, % at 8.5 µM | 0.093% of 330,000 active | AID 463210, 2010;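 active = percent activation above the screen-wide mean plus 3 SD, cut at about 25% in these data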
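Test system: Procaspase-7 triple mutant (PC-7 D3A). Also added: Ac-DEVD-pNA substrate, 400 µM as added. Schedule: 1 h enzyme–compound preincubation and 2 h substrate reaction, both 25 °C. Signal: p-Nitroaniline absorbance at 405 nm, read at 0 and 120 min. Control set: low DMSO alone, high DMSO plus 5 µM PC-7.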
Neddylation inh = inhibitors of cullin neddylation, primary screen, biochemical, TR-FRET, uHTS, NAE and Ubc12; NEDD8-conjugating enzyme Ubc12 (Homo sapiens) + NEDD8-activating enzyme E1 regulatory …; inhibition, % at 25 µM; 0.58% of 360,000 active; AID 651699, 2012; in the data active = inhibition above about 36%
procasp3 activ = activators of human procaspase-3 D3A mutant, primary screen, biochemical, absorbance, PC-3 D3A mutant, single concentration. Caspase-3 (Homo sapiens), P42574. recombinant procaspase-3 D3A, Ac-DEVD-pNA absorbance 405 nm. activation, % at 8.5 µM. 0.11% of 330,000 active. AID 463141, 2010;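 active = activation above the mean of all tested compounds plus 3 SD, cut at about 21% in these data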
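Compound: 8.5 µM single point, 0.8% DMSO / Material: Autoprocessing-dead procaspase-3 D3A mutant enzyme / Timing: 1 h preincubation plus 2 h reaction at 25 °C / Medium: Zinc-free HEPES/NaCl buffer with 0.01% Triton X-100 at pH 7.4 / Technique: 405 nm absorbance of p-nitroaniline, reads at 0 and 120 min / Repeats: one well per compound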
HIF act = HIF pathway transcriptional activators, primary screen, cell-based, U2OS HRE-luciferase, luminescence. U2OS HRE-luciferase reporter; normalized: DMSO 0%, desferrioxamine 100%. activation, % at 7.5 µM (by protocol). 0.32% of 300,000 active. AID 1910, 2009;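 active = mean activation of at least 10% of the iron chelator positive control signal, with at least half of replicates also reaching 10%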
Calb FLC = C. albicans growth inhibition with fluconazole, primary screen, CaCi-2 strain, Alamar Blue fluorescence; C. albicans CaCi-2 + fluconazole, 48 h; growth inhibition, % (concentration not given with the values); 0.57% of 300,000 active;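 active = growth inhibition above about 58% in most replicates, limit read from the data, passing the limit was not always enough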;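 note: all wells also contain fluconazole at 8 µg/ml as a sub-toxic cotreatment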
Neddyl inh conf = blockade of NEDD8 conjugation to cullin – biochemical, TR-FRET, single concentration, confirmation; TR-FRET cullin neddylation biochemical assay; 13% of 1,800 active; AID 652217, 2013; calls only at 25 µM; shares compounds with Neddylation inh; in the data active = inhibition above about 40%;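 note: neddylation substrate is the cullin 1 ring ligase complex with SKP2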
Of the large screens only hits and unclear results are named; the others gave an inactive call (follow-up assays come after a bar, where shown).

CCC(C)NC(=O)CN1c2cccc3cccc(c23)S1(=O)=O (stereo not drawn)	Neddylation inh 42 | Neddyl inh conf inactive
O=C(Cc1cccc(NC(=O)C2CCCN(C(=O)c3ccccc3)C2)c1)Nc1ccc(C(=O)N2CCOCC2)cc1 (stereo not drawn)	none (no result: proCasp7 act, procasp3 activ, HIF act, Calb FLC)
COc1ccccc1-c1ccc2nnc(SC)n2n1	Neddylation inh 43 | Neddyl inh conf inactive
CC(Cc1ccccc1)N1CCCC1=O (stereo not drawn)	none (no result: proCasp7 act, procasp3 activ, HIF act, Calb FLC)
CC(=O)N1CCN(c2ccc(NC(=O)c3ccc(OCc4ccccc4)cc3)cc2)CC1	Neddylation inh 44 | Neddyl inh conf inactive
O=C(N/N=C/c1sc(N2CCOCC2)nc1-c1ccccc1)c1ccc(O)cc1	Neddylation inh 59 | Neddyl inh conf active
O=C(O)C1=CC2C=C(Cl)C=CC2OC1=O (stereo not drawn)	none (no result: proCasp7 act, procasp3 activ, HIF act, Calb FLC)
COc1ccc(-c2nnc(NC(=O)c3ccc(S(=O)(=O)N4COCC4(C)C)cc3)o2)cc1	none
Cc1cccc(C2CC(c3ccccc3)=NN2c2ccc(S(N)(=O)=O)cc2)c1 (stereo not drawn)	none (not shown: proCasp7 act, Neddylation inh, procasp3 activ, HIF act, Calb FLC)
NNC(=O)c1oc2nc(-c3ccccc3)cc(-c3ccccc3)c2c1N	Neddylation inh 40.9 | Neddyl inh conf inactive
CCOC(=O)CNC(c1ccccc1)c1cc(Br)ccc1NC(=O)CCN1CCOCC1 (stereo not drawn)	Calb FLC 111
O=C(C(=O)N1CCCN(Cc2ccc(F)cc2)CC1)c1ccccc1	none (no result: GAA850 FXN act, proCasp7 act, procasp3 activ, HIF act, Calb FLC)
Clc1ccc(CONc2ncnc3nonc23)c(Cl)c1	Calb FLC 76.0
CC1(C(=O)NCc2cccc(C(F)(F)F)c2)CCN1C1Cc2ccccc2C1 (stereo not drawn)	none (no result: proCasp7 act, procasp3 activ, HIF act, Calb FLC)
C#CCN(C[C@H]1[C@H](OC(=O)NC2CC2)[C@H](OC(=O)NC2CC2)C[C@@H](C(=O)OC)[C@H]1C(=O)OC)S(=O)(=O)c1ccc(C)cc1	none (no result: proCasp7 act, procasp3 activ, HIF act, Calb FLC)
COc1ccccc1/C=N/NC(=O)c1cc2c(ccc3ccccc32)o1	Neddylation inh 60 | Neddyl inh conf inactive
Cc1c(C=Nc2ccc(S(=O)(=O)CCO)cc2)c(O)[nH]c(=O)c1C#N	none
O=S(=O)(NCC(c1ccccc1)N1CCC(O)CC1)c1ccc(Cl)cc1 (stereo not drawn)	none
CCCCCCCCNc1ncnc2ccccc12	Calb FLC 76
COC(=O)C1CCN(S(=O)(=O)CCNC(=O)c2ccccc2)CC1	none (no result: proCasp7 act, procasp3 activ, HIF act, Calb FLC)
COCCCn1c(C)cc(C(=O)CN2c3cccc4cccc(c34)S2(=O)=O)c1C	Neddylation inh 37 (no result: HIF act, Calb FLC) | Neddyl inh conf inactive
CC(NC(=O)C(C)N1c2cccc3cccc(c23)S1(=O)=O)c1ccccc1 (stereo not drawn)	Neddylation inh 42 | Neddyl inh conf inactive
CN(C)CCN(Cc1cc2cc3c(cc2[nH]c1=O)OCO3)C(=S)NCc1ccco1	Neddylation inh 40.0 | Neddyl inh conf inactive
COc1cccc(/C=N/c2oc(-c3ccccc3)cc2C#N)c1O	Neddylation inh 46 | Neddyl inh conf inactive
Cc1ccc2ccc(C#N)cc2c1O	Neddylation inh 43 (no result: proCasp7 act, procasp3 activ, HIF act, Calb FLC) | Neddyl inh conf active
Cc1cc(C)n2nc3ccccc3c2n1	Neddylation inh 42 | Neddyl inh conf inactive
CC1(C(=O)NS(=O)(=O)Cc2ccccc2C(F)(F)F)CCN1C(=O)c1cccc(F)c1 (stereo not drawn)	none (no result: proCasp7 act, procasp3 activ, HIF act, Calb FLC)
Cc1ccc(-c2nn(C(C)(C)C)c3ncnc(NS(=O)(=O)c4ccc([N+](=O)[O-])cc4)c23)cc1	Calb FLC inconclusive
CCNC(=O)C1(C)CCCN(Cc2csc(-c3ccccc3)n2)C1 (stereo not drawn)	none (no result: proCasp7 act, procasp3 activ, HIF act, Calb FLC)
